The results in this text go back to ChEMBL document CHEMBL1122933, “Drug glycosides: potential prodrugs for colon-specific drug delivery” (J Med Chem, 1985).

Data set [1] is described as follows: Km(app) value was determined in homogenates of pooled cecal contents in rats. The conditions noted are these: rat, read-out: Km app. The data set is classed as ADME. An outline of the steps:
(§1)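 Cecal contents from four rats pooled, weighed wet, diluted in 0.01 M phosphate pH 7.0 and homogenized. Reactions were run in duplicate at 37 °C for 15 min across substrate ranges spanning apparent KM. For p-nitrophenyl glycosides: 56-1000 substrate, NaOH stop, A403. For steroid glycosides: 0.5-48 substrate, MeOH quench, HPLC. KM(app) and Vmax (per g wet weight) came from Eadie-Hofstee plots.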

The species entered for data set [2] is Rattus norvegicus. Briefly: Vmax value was determined in homogenates of pooled cecal contents in rats. The format is ADME. A digest of the protocol:
as §1

The species entered for data set [3] is Rattus norvegicus. Briefly: Specific activity of the DSI segment in rat intestine. The data set is classed as functional. A digest of the protocol:
(§2)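 Contents of each rat GI segment (stomach, proximal small intestine, distal small intestine, cecum) were pooled from four animals, weighed wet, diluted in cold 0.01 M phosphate buffer pH 7.0, and homogenized. Homogenate was incubated with 1.0 mM glycoside at 37 °C with shaking for up to 30 min. Aliquots were MeOH-quenched, centrifuged and analysed by HPLC for released aglycon.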

The species entered for data set [4] is Rattus norvegicus. The data set can be described thus: Specific activity of the cecum segment in rat intestine. The data set is classed as functional. An outline of the steps:
as §2

For data set [5], the species on record is Rattus norvegicus. The data set can be described thus: Total activity of the entire contents of DSI segment in rat intestine. The data set is classed as functional. An outline of the steps:
as §2

The species named for data set [6] is Rattus norvegicus. The data set can be described thus: Total activity of the entire contents of PSI segment in rat intestine. The data set is classed as functional. A digest of the protocol:
as §2

The species entered for data set [7] is Rattus norvegicus. The data set can be described thus: Total activity of the entire contents of cecum segment in rat intestine. The data set is classed as functional. An outline of the steps: as §2
The species entered for data set [8] is Rattus norvegicus. Briefly: Total activity of the entire contents of stomach segment in rat intestine. The format is functional. A digest of the protocol:
as §2

For data set [9], the species on record is Rattus norvegicus. Briefly: Specific activity of the stomach segment in rat intestine. The format is functional. An outline of the steps: as §2
Data set [10] is described as follows: Partition coefficient (logP). The data set is classed as physicochemical. The conditions noted are these: octanol/water.
The species named for data set [11] is Rattus norvegicus. Briefly: Specific activity of the PSI segment in rat intestine. The format is functional. The arrangement: unit not given here. A digest of the protocol: as §2

As usually defined, the Km is the substrate concentration at which the rate is half of its maximum. What is called Vmax is the top rate of the reaction or transport when substrate is in excess. As a reminder, the logP is a log measure of how a compound divides between an organic and an aqueous phase.

Take `CC1CC2C3CCC4=CC(=O)C=CC4(C)[C@@]3(F)C(O)CC2(C)[C@@]1(O)C(=O)CO[C@@H]1O[C@H](CO)[C@@H](O)[C@H](O)[C@H]1O` (some centres not stated): in data set [1], the Km was found to be 16.7 µM. In addition, the Vmax in the data set listed under Rattus norvegicus [2] worked out at 10.2 µM/min/g. In addition, the Specific activity in the data set listed under Rattus norvegicus [3] is 19.3 nM/min; in the data set listed under Rattus norvegicus [4], 141 nM/min; in the data set listed under Rattus norvegicus [9], 6.8 nM/min. Further, the Total activity stood at 0.34 µM/min in the data set filed under Rattus norvegicus [5], 0.07 µM/min in the data set filed under Rattus norvegicus [6], 3.5 µM/min in the data set listed under Rattus norvegicus [7] and 0.12 µM/min in the data set filed under Rattus norvegicus [8].

Turning to `C[C@]12CCC(=O)C=C1CC[C@@H]1[C@@H]2[C@@H](O)C[C@@]2(C)[C@H]1CC[C@]2(O)C(=O)CO` [HYDROCORTISONE], the logP in data set [10] came out at 1.54.

On to `O=[N+]([O-])c1ccc(O[C@@H]2O[C@H](CO)[C@@H](O)[C@H](O)[C@H]2O)cc1`, for which the Km in data set [1] worked out at 360 µM. Further, the Vmax in the data set listed under Rattus norvegicus [2] was found to be 697 µM/min/g. Further, the Specific activity in the data set listed under Rattus norvegicus [3] worked out at 86.6 nM/min; in the data set listed under Rattus norvegicus [4], 454 nM/min; in the data set listed under Rattus norvegicus [9] it was 72.2 nM/min. In addition, the Total activity in the data set filed under Rattus norvegicus [5] was 0.65 µM/min; in the data set filed under Rattus norvegicus [6], 0.15 µM/min; in the data set filed under Rattus norvegicus [7] it was 9.1 µM/min; in the data set filed under Rattus norvegicus [8], 0.08 µM/min.

`CC1CC2C3CCC4=CC(=O)C=CC4(C)[C@@]3(F)C(O)CC2(C)[C@@]1(O)C(=O)CO[C@@H]1O[C@@H](CO)[C@@H](O)[C@H](O)[C@H]1O` (some centres not stated): the Km in [1] was 13.3 µM. Also, the Vmax in the data set listed under Rattus norvegicus [2] is 3.9 µM/min/g. Further, the Specific activity in the data set listed under Rattus norvegicus [3] came out at 29.3 nM/min; in the data set listed under Rattus norvegicus [4] it was 322 nM/min; in the data set listed under Rattus norvegicus [9], 2 nM/min. Moreover, the Total activity was determined as 0.41 µM/min in the data set listed under Rattus norvegicus [5], 0.004 µM/min in the data set listed under Rattus norvegicus [6], 6.5 µM/min in the data set listed under Rattus norvegicus [7] and 0.004 µM/min in the data set listed under Rattus norvegicus [8].

For the compound `CC12CCC(=O)C=C1CCC1C3CC[C@](O)(C(=O)CO[C@H]4O[C@H](CO)[C@@H](O)[C@H](O)[C@H]4O)C3(C)CC(O)[C@@]12F` (some centres not stated), the Km in data set [1] is 2.5 µM. The Vmax in the data set filed under Rattus norvegicus [2] is 2.2 µM/min/g. Moreover, in [10], the logP turned out to be 0.25. Besides, the Specific activity was 56.7 nM/min in the data set filed under Rattus norvegicus [3], 12.5 in the data set listed under Rattus norvegicus [11], 642 nM/min in the data set listed under Rattus norvegicus [4] and 7 nM/min in the data set listed under Rattus norvegicus [9]. Further, the Total activity in the data set listed under Rattus norvegicus [5] stood at 0.8 µM/min; in the data set filed under Rattus norvegicus [6], 0.01 µM/min; in the data set listed under Rattus norvegicus [7], 12.9 µM/min; in the data set filed under Rattus norvegicus [8], 0.01 µM/min.

In turn, `C[C@]12C=CC(=O)C=C1CC[C@@H]1[C@@H]2[C@@H](O)C[C@@]2(C)[C@H]1CC[C@]2(O)C(=O)CO[C@@H]1O[C@H](CO)[C@@H](O[C@@H]2O[C@H](CO)[C@@H](O)[C@H](O)[C@H]2O)[C@H](O)[C@H]1O` yielded a logP in data set [10] of -0.56. Further, the Specific activity amounted to 32.5 nM/min in the data set listed under Rattus norvegicus [3], 26 in the data set listed under Rattus norvegicus [11], 109 nM/min in the data set filed under Rattus norvegicus [4] and 7.5 nM/min in the data set filed under Rattus norvegicus [9]. Further, the Total activity worked out at 0.64 µM/min in the data set listed under Rattus norvegicus [5], 0.11 µM/min in the data set filed under Rattus norvegicus [6], 2.2 µM/min in the data set filed under Rattus norvegicus [7] and 0.01 µM/min in the data set filed under Rattus norvegicus [8].

For `CC12CCC(=O)C=C1CCC1C2C(O)CC2(C)C1CC[C@]2(O)C(=O)CO[C@@H]1O[C@@H](CO)[C@@H](O)[C@H](O)[C@H]1O` (some centres not stated), the Km in data set [1] is 33.3 µM. Further, in the data set listed under Rattus norvegicus [2], the Vmax came out at 20.6 µM/min/g. In data set [10], the logP is 0.15. In addition, the Specific activity in the data set filed under Rattus norvegicus [3] was 110 nM/min; in the data set listed under Rattus norvegicus [11] it was 42.5; in the data set listed under Rattus norvegicus [4] it was 592 nM/min; in the data set filed under Rattus norvegicus [9], 12.5 nM/min. Besides, the Total activity in the data set listed under Rattus norvegicus [5] came out at 1.6 µM/min; in the data set filed under Rattus norvegicus [6], 0.02 µM/min; in the data set listed under Rattus norvegicus [7], 11.9 µM/min; in the data set filed under Rattus norvegicus [8], 0.02 µM/min.

With `CC12CCC(=O)C=C1CCC1C3CC[C@](O)(C(=O)CO[C@H]4O[C@@H](CO)[C@@H](O)[C@H](O)[C@H]4O)C3(C)CC(O)[C@@]12F` (some centres not stated), in data set [1], the Km turned out to be 4.4 µM. The maximum rate (Vmax) in the data set filed under Rattus norvegicus [2] was found to be 2.4 µM/min/g. In [10], this compound displayed a logP of 0.84. The Specific activity turned out to be 33 nM/min in the data set filed under Rattus norvegicus [3], 12.3 in the data set listed under Rattus norvegicus [11], 49 nM/min in the data set filed under Rattus norvegicus [4] and 7.7 nM/min in the data set listed under Rattus norvegicus [9]. Besides, the Total activity was determined as 0.43 µM/min in the data set filed under Rattus norvegicus [5], 0.08 µM/min in the data set listed under Rattus norvegicus [6], 1.4 µM/min in the data set filed under Rattus norvegicus [7] and 0.14 µM/min in the data set listed under Rattus norvegicus [8].

Turning to `O=[N+]([O-])c1ccc(O[C@@H]2O[C@H](CO)[C@H](O)[C@H](O)[C@H]2O)cc1`, the Michaelis constant (Km) in [1] is 166 µM. In addition, the Vmax in the data set filed under Rattus norvegicus [2] stood at 1233 µM/min/g. For the same compound, the Specific activity in the data set filed under Rattus norvegicus [3] was 425 nM/min; in the data set filed under Rattus norvegicus [4], 1620 nM/min; in the data set filed under Rattus norvegicus [9] it was 57.8 nM/min. Also, the Total activity in the data set listed under Rattus norvegicus [5] was determined as 3.6 µM/min; in the data set filed under Rattus norvegicus [6], 0.2 µM/min; in the data set listed under Rattus norvegicus [7] it was 30.8 µM/min; in the data set filed under Rattus norvegicus [8] it was 0.7 µM/min.

`CC12CCC(=O)C=C1CCC1C2C(O)CC2(C)C1CC[C@]2(O)C(=O)CO[C@@H]1O[C@H](CO)[C@@H](O)[C@H](O)[C@H]1O` (some centres not stated): the Km in data set [1] was determined as 5.7 µM. For the same compound, in the data set listed under Rattus norvegicus [2], the Vmax was determined as 2.6 µM/min/g. Further, the logP in data set [10] is 0.44. For the same compound, the Specific activity in the data set filed under Rattus norvegicus [3] is 39.2 nM/min; in the data set listed under Rattus norvegicus [11], 15.9; in the data set listed under Rattus norvegicus [4], 30.5 nM/min; in the data set listed under Rattus norvegicus [9] it was 5.5 nM/min. Moreover, the Total activity in the data set listed under Rattus norvegicus [5] amounted to 0.7 µM/min; in the data set filed under Rattus norvegicus [6] it was 0.1 µM/min; in the data set filed under Rattus norvegicus [7], 0.76 µM/min; in the data set listed under Rattus norvegicus [8] it was 0.09 µM/min.

As for `CC12CCC(=O)C=C1CCC1C3CC[C@](O)(C(=O)CO)C3(C)CC(O)[C@@]12F` (some centres not stated), the logP in [10] turned out to be 1.73.

For `C[C@]12C=CC(=O)C=C1CC[C@@H]1[C@@H]2C(O)C[C@@]2(C)[C@H]1CC[C@]2(O)C(=O)CO[C@@H]1O[C@@H](CO)[C@@H](O)[C@H](O)[C@H]1O` (some centres not stated), in [1], the Michaelis-Menten constant (Km) stood at 20 µM. In addition, the Vmax in the data set listed under Rattus norvegicus [2] is 10.3 µM/min/g. In [10], the logP turned out to be 0.11. In addition, the Specific activity in the data set listed under Rattus norvegicus [3] turned out to be 122 nM/min; in the data set listed under Rattus norvegicus [11] it was 49.3; in the data set filed under Rattus norvegicus [4] it was 665 nM/min; in the data set listed under Rattus norvegicus [9], 12.1 nM/min. The Total activity came out at 1.72 µM/min in the data set listed under Rattus norvegicus [5], 0.23 µM/min in the data set listed under Rattus norvegicus [6], 13 µM/min in the data set filed under Rattus norvegicus [7] and 0.19 µM/min in the data set listed under Rattus norvegicus [8].

On to `C[C@]12C=CC(=O)C=C1CC[C@@H]1[C@@H]2C(O)C[C@@]2(C)[C@H]1CC[C@]2(O)C(=O)CO[C@@H]1O[C@H](CO)[C@@H](O)[C@H](O)[C@H]1O` (some centres not stated), for which, in data set [1], the Michaelis constant (Km) is 4.5 µM. In addition, the Vmax in the data set listed under Rattus norvegicus [2] came out at 2.6 µM/min/g. Also, the logP in data set [10] was 0.27. The Specific activity turned out to be 56.8 nM/min in the data set filed under Rattus norvegicus [3], 12.2 in the data set filed under Rattus norvegicus [11], 265 nM/min in the data set listed under Rattus norvegicus [4] and 6.8 nM/min in the data set filed under Rattus norvegicus [9]. The Total activity amounted to 1 µM/min in the data set filed under Rattus norvegicus [5], 0.07 µM/min in the data set listed under Rattus norvegicus [6], 6.6 µM/min in the data set filed under Rattus norvegicus [7] and 0.12 µM/min in the data set filed under Rattus norvegicus [8].

Turning to `O=[N+]([O-])c1ccc(O[C@@H]2O[C@H](CO)[C@@H](O[C@@H]3O[C@H](CO)[C@@H](O)[C@H](O)[C@H]3O)[C@H](O)[C@H]2O)cc1`, the Specific activity in the data set filed under Rattus norvegicus [3] was 26 nM/min; in the data set filed under Rattus norvegicus [4], 96.5 nM/min; in the data set filed under Rattus norvegicus [9] it was 34.2 nM/min. For the same compound, the Total activity was 0.25 µM/min in the data set filed under Rattus norvegicus [5], 0.05 µM/min in the data set filed under Rattus norvegicus [6], 2.6 µM/min in the data set filed under Rattus norvegicus [7] and 0.35 µM/min in the data set filed under Rattus norvegicus [8].

For the compound `C[C@]12C=CC(=O)C=C1CC[C@@H]1[C@@H]2[C@@H](O)C[C@@]2(C)[C@H]1CC[C@]2(O)C(=O)CO` [PREDNISOLONE], the logP in data set [10] worked out at 1.55.

`C[C@@H]1C[C@H]2[C@@H]3CCC4=CC(=O)C=C[C@]4(C)[C@@]3(F)[C@@H](O)C[C@]2(C)[C@@]1(O)C(=O)CO` [DEXAMETHASONE] yielded a logP in data set [10] of 1.72.
